In test [1] the target is T1, Integrin alpha-IIb/beta-3 (Homo sapiens, UniProt P05106+P08514). The experiment in a line: Inhibition of 125 I-Fibrinogen binding to Fibrinogen receptor (inactive). Format: protein-complex assay.
In test [2] the target is T1, Integrin alpha-IIb/beta-3. The experiment in a line: Inhibition of platelet aggregation (PRP) (inactive). Format: functional. The method, boiled down:
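Aggregation of platelets in platelet-rich plasma was induced with ADP, and inhibition of this aggregation was measured.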

Test [3] deals with T1, Integrin alpha-IIb/beta-3. The experiment in a line: Inhibition of Fibrinogen receptor binding. The class given is protein-complex assay.
Test [4] has as its target T1, Integrin alpha-IIb/beta-3. Put plainly: Inhibition of 125 I-Fibrinogen binding to Fibrinogen receptor. Format: protein-complex assay.

Broadly, the IC50 is the concentration at which inhibition is half-maximal. High values mean weaker potency, low ones greater potency.

T1 sequence (P05106 27-788 limits assumed): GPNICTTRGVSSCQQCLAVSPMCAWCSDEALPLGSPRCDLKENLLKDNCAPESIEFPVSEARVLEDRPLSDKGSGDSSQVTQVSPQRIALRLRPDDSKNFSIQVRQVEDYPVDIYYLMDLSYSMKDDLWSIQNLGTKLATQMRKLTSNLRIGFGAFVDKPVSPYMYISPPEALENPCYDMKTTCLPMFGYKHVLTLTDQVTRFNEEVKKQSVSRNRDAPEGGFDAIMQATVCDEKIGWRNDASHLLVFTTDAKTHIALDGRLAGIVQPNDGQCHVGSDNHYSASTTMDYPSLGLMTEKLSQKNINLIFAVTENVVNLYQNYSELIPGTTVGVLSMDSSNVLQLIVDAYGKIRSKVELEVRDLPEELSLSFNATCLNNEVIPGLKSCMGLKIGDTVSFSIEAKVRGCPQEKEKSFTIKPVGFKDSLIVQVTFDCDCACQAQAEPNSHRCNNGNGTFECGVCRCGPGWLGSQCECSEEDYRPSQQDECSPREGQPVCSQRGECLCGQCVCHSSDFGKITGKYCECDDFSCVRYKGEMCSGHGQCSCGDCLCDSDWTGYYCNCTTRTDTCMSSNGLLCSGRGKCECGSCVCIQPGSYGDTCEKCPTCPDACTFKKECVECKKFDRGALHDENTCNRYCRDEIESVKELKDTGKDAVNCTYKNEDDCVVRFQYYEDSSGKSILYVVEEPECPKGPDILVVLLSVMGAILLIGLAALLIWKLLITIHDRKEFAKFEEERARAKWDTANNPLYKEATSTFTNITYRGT
T1 sequence (P08514 32-887 limits assumed): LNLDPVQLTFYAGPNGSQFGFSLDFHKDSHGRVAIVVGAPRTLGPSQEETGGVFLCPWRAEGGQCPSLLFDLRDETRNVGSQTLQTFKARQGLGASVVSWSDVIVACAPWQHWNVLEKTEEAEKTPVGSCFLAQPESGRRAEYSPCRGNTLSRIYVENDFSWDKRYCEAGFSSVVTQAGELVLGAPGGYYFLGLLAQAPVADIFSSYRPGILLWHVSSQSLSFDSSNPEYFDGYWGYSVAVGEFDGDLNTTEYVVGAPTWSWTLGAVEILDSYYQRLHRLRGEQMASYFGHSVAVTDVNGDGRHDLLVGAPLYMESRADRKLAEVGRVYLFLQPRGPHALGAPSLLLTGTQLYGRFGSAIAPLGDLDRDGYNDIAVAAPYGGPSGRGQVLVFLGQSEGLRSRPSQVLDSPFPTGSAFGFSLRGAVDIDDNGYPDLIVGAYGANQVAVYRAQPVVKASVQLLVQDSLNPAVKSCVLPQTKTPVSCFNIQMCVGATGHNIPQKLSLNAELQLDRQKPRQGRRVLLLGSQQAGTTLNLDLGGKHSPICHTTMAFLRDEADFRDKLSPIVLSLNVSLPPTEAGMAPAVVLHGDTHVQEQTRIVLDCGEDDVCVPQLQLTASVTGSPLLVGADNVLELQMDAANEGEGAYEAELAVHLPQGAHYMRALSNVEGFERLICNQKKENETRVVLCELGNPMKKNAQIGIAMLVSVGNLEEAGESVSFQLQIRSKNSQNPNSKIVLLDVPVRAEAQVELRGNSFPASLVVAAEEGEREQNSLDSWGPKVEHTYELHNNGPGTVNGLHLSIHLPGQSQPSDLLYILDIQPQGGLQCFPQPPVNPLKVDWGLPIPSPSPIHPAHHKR
T1 sequence (P08514 891-1039 limits assumed): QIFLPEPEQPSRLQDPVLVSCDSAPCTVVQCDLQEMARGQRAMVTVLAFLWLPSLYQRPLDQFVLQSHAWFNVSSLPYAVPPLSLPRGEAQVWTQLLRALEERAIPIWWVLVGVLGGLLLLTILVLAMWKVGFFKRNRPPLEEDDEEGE

Take `N=C(N)NCCCCCCCC(=O)N[C@@H](CC1N=NN=N1)C(=O)N[C@@H](Cc1ccccc1)C(=O)O`: the IC50 result in test [1] and in test [2] was “Not Active” each time. In the case of `N=C(N)NCCCCCCCC(=O)N[C@@H](CC(=O)O)C(=O)NCCc1ccccc1`, in test [3], the 50% inhibitory concentration (IC50) is 30000 nM. This lies in the double-digit micromolar range. In test [4], `N=C(N)NCCCCCCCC(=O)N[C@@H](CC(=O)O)C(=O)N[C@@H](Cc1ccccc1)C1N=NN=N1` returned an IC50 of 2000 nM. `N=C(N)NCCCCCCCC(=O)N[C@@H](CC(=O)O)C(=O)N[C@@H](Cc1ccccc1)C(=O)O` came in with a half-maximal inhibitory concentration (IC50) in test [3] of 600 nM.

Source of the values: ChEMBL document CHEMBL1125571, “Potent inhibitors of platelet aggregation based upon the Arg-Gly-Asp-Phe sequence of fibrinogen. A proposal on the nature of the binding interaction between the Asp-carboxylate of RGDX mimetics and the platelet GP IIb-IIIa receptor” (J Med Chem, 1992).
